The text below walks through data of PMC8435006 (ACS infectious diseases, 2021).

For one experiment, the target named is NDM-1 (B1 MBL). To be noted: read-out: Ki against NDM-1; MMTZs; same protocol; ref 6 (Rossi et al); cited from earlier work.
The next experiment deals with Sfh-I (B2 MBL) (Serratia fonticola, UniProt Q9RMI1). In words: Ki by imipenem hydrolysis, purified recombinant Sfh-I. The format is biochemical. To be noted: ratio of Ki values. Summed up: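 Sfh-I (2 nM final) hydrolysing imipenem at 30 °C, monitored at 300 nm under steady-state conditions in 10 mM HEPES pH 7.5, 200 mM NaCl, 50 mg/L BSA, with no added zinc. Reactions were started by adding enzyme to the substrate plus inhibitor (DMSO stock diluted in buffer). Ki came from competitive-model fits of the rates, and the fold value is the ratio of Ki values.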

For the next experiment, the target named is L1 (B3 MBL) (Stenotrophomonas maltophilia, UniProt P52700). The experiment in a line: Ki by imipenem hydrolysis, purified recombinant L1. The format is biochemical. The conditions noted are these: read-out: Ki against L1; MMTZs; imipenem substrate, 30 °C, pH 7.5, 20 μM ZnSO4. In a few lines: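 Steady-state imipenem hydrolysis by purified L1 (2 nM final) at 30 °C, followed as the absorbance decrease at 300 nm (Δε300 = −9000 M−1cm−1). Buffer was 10 mM HEPES pH 7.5, 200 mM NaCl, 50 mg/L BSA and 20 μM ZnSO4. Inhibitor came from a DMSO stock diluted into buffer, and enzyme was added last. Rates from slopes were fitted to a competitive inhibition model for Ki.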
Chain of L1 (B3 MBL) (P52700 34-290): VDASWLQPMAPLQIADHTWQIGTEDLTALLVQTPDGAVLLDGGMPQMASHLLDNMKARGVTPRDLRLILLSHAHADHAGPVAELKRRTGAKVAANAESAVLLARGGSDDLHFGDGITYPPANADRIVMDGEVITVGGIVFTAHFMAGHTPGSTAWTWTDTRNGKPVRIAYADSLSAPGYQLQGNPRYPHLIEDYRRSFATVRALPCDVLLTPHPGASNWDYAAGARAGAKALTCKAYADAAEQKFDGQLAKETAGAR

In a further experiment the target is VIM-2 (B1 MBL). To be noted: read-out: Ki against VIM-2; MMTZs; same protocol; ref 6 (Rossi et al); cited from earlier work.
A further experiment addresses IMP-1 (B1 MBL). The conditions noted are these: read-out: Ki against IMP-1; MMTZs; same protocol; ref 6 (Rossi et al); cited from earlier work.
For the next experiment, the target named is CphA. The conditions noted are these: read-out: Ki against CphA; captopril isomers; ref Table S1; cited from earlier work.
The test system of experiment [1] is E. coli DH10B expressing L1. The experiment in a line: Imipenem MIC potentiation, broth microdilution, L1 producer. The format is cell-based.
The subject of experiment [2] is E. coli DH10B expressing NDM-1. In words: Imipenem MIC potentiation, broth microdilution, NDM-1 producer. The format is cell-based. To be noted: 100 μg/mL MMTZ; E. coli DH10B producing NDM-1. Background: In broth dilution the organism is exposed to a series of concentrations in liquid medium.
Experiment [3] relates to E. coli DH10B expressing Sfh-I. The experiment in a line: Imipenem MIC potentiation, broth microdilution, Sfh-I producer. The format is cell-based. To be noted: 100 μg/mL MMTZ; E. coli DH10B producing Sfh-I.
Where [4] appears, read: 50 μg/mL inhibitor, L1-expressing E. coli DH10B.
Setting [5] is: 100 μg/mL MMTZ, E. coli DH10B producing L1.

Usually Ki stands for the equilibrium dissociation constant of an inhibitor or competing ligand from its target. For the molecule `CCOC(=O)[C@@]1(CS)N[C@@H](C(=O)O)CS1` [D-anti-1a], the Ki at NDM-1 (B1 MBL) was 2500 ± 500 nM; at L1 (B3 MBL) it was 4000 ± 500 nM; at VIM-2 (B1 MBL), 390 ± 40 nM; on IMP-1 (B1 MBL), 1300 ± 100 nM. Also, the “Fold less potent against Sfh-I than L-anti-1a” value on Sfh-I (B2 MBL) was 125 – 800 fold.
As to `CCOC(=O)[C@@]1(CS)N[C@@H](C(=O)O)C(C)(C)S1` [D-anti-1b], the Ki is 3100 ± 300 nM on NDM-1 (B1 MBL), 1400 ± 200 nM on L1 (B3 MBL), 900 ± 100 nM at VIM-2 (B1 MBL) and 930 ± 80 nM at IMP-1 (B1 MBL). In addition, at Sfh-I (B2 MBL), the “Fold less potent against Sfh-I than L-anti-1a” value is recorded as 125 – 800 fold.
Turning to `C[C@H](CS)C(=O)N1CCC[C@@H]1C(=O)O` [D-captopril], on CphA, the Ki was 72000 nM.
Consider `CCOC(=O)[C@]1(CS)N[C@@H](C(=O)O)C(C)(C)S1` [D-syn-1b], for which the Ki at NDM-1 (B1 MBL) is 600 ± 50 nM; at L1 (B3 MBL), 4000 ± 600 nM; on VIM-2 (B1 MBL), 1900 ± 100 nM; on IMP-1 (B1 MBL), 2000 ± 200 nM. The “Reduction of imipenem MIC” value in experiment [1] (setting [4]) is recorded as “four-fold”; in experiment [1] (setting [5]), “least effect”; in experiment [2], “least effect”; in experiment [3], “least effect”.
As for `CCOC(=O)[C@]1(CS)N[C@H](C(=O)O)CS1` [L-anti-1a], the Ki at NDM-1 (B1 MBL) was 5200 ± 700 nM; on L1 (B3 MBL), 10000 ± 800 nM; on VIM-2 (B1 MBL), 380 ± 50 nM; at IMP-1 (B1 MBL), 1000 ± 200 nM. The “Reduction of imipenem MIC” value in experiment [1] (setting [5]), in experiment [2] and in experiment [3] was 4 fold each time.
Regarding `CCOC(=O)[C@]1(CS)N[C@H](C(=O)O)C(C)(C)S1` [L-anti-1b], the Ki on NDM-1 (B1 MBL) was 440 ± 60 nM; on L1 (B3 MBL) it was 20000 ± 2000 nM; on VIM-2 (B1 MBL) it was 750 ± 90 nM; on IMP-1 (B1 MBL), 460 ± 50 nM. Further, the “Reduction of imipenem MIC” value in [1] (setting [4]) is listed as “four-fold”.
On to `C[C@H](CS)C(=O)N1CCC[C@H]1C(=O)O` [L-captopril], for which the Ki at CphA is 950000 nM.
In the case of `CCOC(=O)[C@@]1(CS)N[C@H](C(=O)O)C(C)(C)S1` [L-syn-1b], the Ki is 8000 ± 1000 nM on NDM-1 (B1 MBL), 28000 ± 3000 nM at L1 (B3 MBL), 3600 ± 400 nM on VIM-2 (B1 MBL) and 6000 ± 600 nM at IMP-1 (B1 MBL). Also, the “Reduction of imipenem MIC” value in experiment [1] (setting [4]) was “four-fold”.
